From ChEMBL document CHEMBL4340580, “Antibacterial and Inhibitory Activities against Nitric Oxide Production of Coumaronochromones and Prenylated Isoflavones from Millettia extensa” (J Nat Prod, 2019)
In brackets after ≈: the same amount, converted by molar mass. Activity calls are given as the source filed them. The calls are words filed in the database; no cut-off is given here.

Experiments:
[1] = system: RAW264.7; assay: Inhibition of LPS-induced nitric oxide production in mouse RAW264.7 cells incubated for 24 hrs by Griess reagent based assay; assay type: functional, cell-based
In short: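 RAW 264.7 cells were seeded at 5.0 × 10^5 cells/mL and held 24 h at 37 °C, 5% CO2. Medium was discarded and cells were stimulated with 1 μg/mL LPS with or without compound for 24 h at 37 °C. Supernatant was mixed 1:1 with Griess reagent for 10 min at room temperature. Absorbance was read at 570 nm against a sodium nitrite calibration curve, giving IC50.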

[2] = Toxicity in mouse RAW264.7 cells assessed as cell viability at 10 uM by MTT assay; assay type: cell-based; conditions: read-out: Activity
[3] = system: Streptococcus mutans; assay: Antibacterial activity against Streptococcus mutans by CLSI protocol based method; assay type: functional
In short: (§1)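 Strains came from the Microbiological Resources Center, Bangkok, Thailand. Antibacterial testing followed Clinical and Laboratory Standards Institute recommendations.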

[4] = system: Shigella flexneri; assay: Antibacterial activity against Shigella flexneri at >128 ug/ml by CLSI protocol based method; assay type: functional, organism-based; in short: as §1
[5] = system: Shigella flexneri; assay: Antibacterial activity against Shigella flexneri by CLSI protocol based method; assay type: functional; in short: as §1
[6] = system: Staphylococcus epidermidis; assay: Antibacterial activity against Staphylococcus epidermidis by CLSI protocol based method; assay type: functional; in short: as §1
[7] = system: Micrococcus luteus; assay: Antibacterial activity against Micrococcus luteus by CLSI protocol based method; assay type: functional; in short: as §1
[8] = system: Staphylococcus aureus; assay: Antibacterial activity against Staphylococcus aureus by CLSI protocol based method; assay type: functional; in short: as §1
[9] = system: Pseudomonas aeruginosa; assay: Antibacterial activity against Pseudomonas aeruginosa by CLSI protocol based method; assay type: functional; in short: as §1
[10] = system: Escherichia coli; assay: Antibacterial activity against Escherichia coli by CLSI protocol based method; assay type: functional; in short: as §1
[11] = system: Bacillus cereus; assay: Antibacterial activity against Bacillus cereus by CLSI protocol based method; assay type: functional; in short: as §1
[12] = system: Pseudomonas aeruginosa; assay: Antibacterial activity against Pseudomonas aeruginosa at >128 ug/ml by CLSI protocol based method; assay type: functional, organism-based; in short: as §1
[13] = system: Streptococcus mutans; assay: Antibacterial activity against Streptococcus mutans at >128 ug/ml by CLSI protocol based method; assay type: functional, organism-based; in short: as §1
[14] = system: Micrococcus luteus; assay: Antibacterial activity against Micrococcus luteus at >128 ug/ml by CLSI protocol based method; assay type: functional, organism-based; in short: as §1
[15] = system: Bacillus cereus; assay: Antibacterial activity against Bacillus cereus at >128 ug/ml by CLSI protocol based method; assay type: functional, organism-based; in short: as §1
[16] = system: Escherichia coli; assay: Antibacterial activity against Escherichia coli at >128 ug/ml by CLSI protocol based method; assay type: functional, organism-based; in short: as §1

Compound | IC50 ([1]; raw264.7) | viability at 10 µM [2] | MIC [3] | Activity [4] | MIC [5] | MIC [6] | MIC [7] | MIC [8] | MIC [9] | MIC [10] | MIC [11] | Activity [12] | Activity [13] | Activity [14] | Activity [15] | Activity [16] | IC50 ([1]; Mus musculus, RAW264.7, 24 h, read-out: IC50)
CC(C)=CCc1c2c(c(O)c3c(=O)c(-c4ccc(O)cc4O)coc13)C=CC(C)(C)O2 | Not Active | 75.5% | – | – | – | – | – | – | – | – | – | – | – | – | – | – | –
C=CC(C)(C)c1cc(-c2coc3cc4c(c(OC)c3c2=O)C=CC(C)(C)O4)c(O)cc1O | – | – | 128 µg/mL (≈ 295 µM) | inactive | inactive | 128 µg/mL (≈ 295 µM) | 32 µg/mL (≈ 73.6 µM) | 8 µg/mL (≈ 18.4 µM) | 128 µg/mL (≈ 295 µM) | 128 µg/mL (≈ 295 µM) | 8 µg/mL (≈ 18.4 µM) | – | – | – | – | – | –
COc1c2c(cc3occ(-c4ccc(OCC=C(C)C)cc4)c(=O)c13)OC(C)(C)C=C2 | Not Active | 68.7% | – | – | – | – | – | – | – | – | – | inactive | – | – | – | – | –
COc1c2c(cc3occ(-c4ccc(OCC=C(C)C)c(O)c4)c(=O)c13)OC(C)(C)C=C2 | Not Active | 64.5% | inactive | – | 128 µg/mL (≈ 295 µM) | 128 µg/mL (≈ 295 µM) | inactive | 128 µg/mL (≈ 295 µM) | inactive | inactive | inactive | inactive | inactive | inactive | inactive | inactive | –
CC1(C)C=Cc2c(c(CCO)c3occ(-c4ccc(O)c(O)c4)c(=O)c3c2O)O1 | Not Active | 68.2% | 128 µg/mL (≈ 323 µM) | inactive | inactive | 128 µg/mL (≈ 323 µM) | 32 µg/mL (≈ 80.7 µM) | – | inactive | 128 µg/mL (≈ 323 µM) | – | inactive | – | – | – | – | –
CC(C)=CCOc1ccc(-c2coc3cc(OCC=C(C)C)cc(O)c3c2=O)cc1 | Not Active | 72.2% | inactive | – | 128 µg/mL (≈ 315 µM) | 128 µg/mL (≈ 315 µM) | inactive | 128 µg/mL (≈ 315 µM) | inactive | inactive | inactive | inactive | inactive | inactive | inactive | inactive | –
COc1c2c(cc3occ(-c4ccc(OCC=C(C)C)cc4O)c(=O)c13)OC(C)(C)C=C2 | – | – | inactive | inactive | inactive | 128 µg/mL (≈ 295 µM) | inactive | 128 µg/mL (≈ 295 µM) | inactive | inactive | inactive | inactive | inactive | inactive | inactive | inactive | –
GENTAMICIN | – | – | – | – | – | – | – | – | – | 0.25 µg/mL | – | – | – | – | – | – | –
CC(C)=CCc1c2c(c(O)c3c(=O)c(-c4ccc(O)cc4)coc13)C=CC(C)(C)O2 [WARANGALONE] | – | 86.5% | – | – | – | – | – | – | – | – | – | – | – | – | – | – | 8.5 µM
CC(C)=CCC1=C(O)c2c(occ(-c3ccc(O)cc3O)c2=O)C(CC=C(C)C)(CC=C(C)C)C1=O | Not Active | 75.5% | – | – | – | – | – | – | – | – | – | – | – | – | – | – | –
